Assay results from ChEMBL document CHEMBL1125347, “Synthesis of novel MPTP analogs as potential monoamine oxidase B (MAO-B) inhibitors” (J Med Chem, 1992).

Experiments:
[1] = molecular target: T1, Amine oxidase [flavin-containing] B (Bos taurus, UniProt P56560); assay: Monoamine oxidase B Inactivation property expressed as inactivation constant (K inact).
T1 sequence (P56560 whole entry): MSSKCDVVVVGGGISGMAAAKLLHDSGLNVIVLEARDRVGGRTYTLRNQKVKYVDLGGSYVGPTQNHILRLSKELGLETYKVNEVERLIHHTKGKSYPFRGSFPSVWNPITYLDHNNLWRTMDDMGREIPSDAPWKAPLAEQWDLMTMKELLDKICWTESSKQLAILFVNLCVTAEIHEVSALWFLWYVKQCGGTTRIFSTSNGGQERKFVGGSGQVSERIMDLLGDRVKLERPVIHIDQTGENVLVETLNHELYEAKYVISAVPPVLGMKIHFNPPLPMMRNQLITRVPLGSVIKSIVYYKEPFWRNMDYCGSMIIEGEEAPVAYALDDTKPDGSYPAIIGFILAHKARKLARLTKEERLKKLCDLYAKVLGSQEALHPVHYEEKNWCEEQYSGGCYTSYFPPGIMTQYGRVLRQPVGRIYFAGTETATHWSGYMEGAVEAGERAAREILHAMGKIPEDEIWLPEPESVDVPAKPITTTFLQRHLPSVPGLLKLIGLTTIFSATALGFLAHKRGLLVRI

[2] = molecular target: T1, Amine oxidase [flavin-containing] B; assay: Inhibitory constant against monoamine Oxidase(MAO-B).
[3] = Kinetic parameter KM (nM) for the MAO-B catalyzed oxidation of the compound.; type: ADME
Summary of the method: (§1)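 Compound at 0.05-2.5 mM in 100 mM phosphate pH 7.4 was equilibrated 2 min at 37 °C, then 0.05 unit of purified beef liver MAO-B was added. Initial rates were followed by the rise in absorbance of the dihydropyridinium product. KM and Vmax came from Lineweaver-Burk plots. One unit converts 1 μmol benzylamine per min.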

[4] = Kinetic parameter Vmax (nm/min/unit of MAO-B) for the MAO-B catalyzed oxidation of the compound.; type: ADME; summary of the method: as §1
[5] = molecular target: T1, Amine oxidase [flavin-containing] B; assay: MAO-B Inactivation property expressed as inactivation constant (K inact).
[6] = molecular target: T1, Amine oxidase [flavin-containing] B; assay: Monoamine oxidase B Inactivation property expressed as inactivation constant (K inact); Not active
[7] = molecular target: T1, Amine oxidase [flavin-containing] B; assay: Inhibitory constant against monoamine Oxidase (MAO-B); Not active
[8] = molecular target: T1, Amine oxidase [flavin-containing] B; assay: MAO-B Inactivation property expressed as inactivation constant (K inact) was determined at a concentration of 50-100 uM
[9] = molecular target: T1, Amine oxidase [flavin-containing] B; assay: Inhibitory constant against monoamine Oxidase(MAO-B) was determined at a concentration of 50-100 uM
[10] = molecular target: T1, Amine oxidase [flavin-containing] B; assay: Monoamine oxidase B Inactivation property expressed as inactivation constant (K inact) was determined at a concentration of 300-1500 uM
[11] = molecular target: T1, Amine oxidase [flavin-containing] B; assay: Inhibitory constant against monoamine Oxidase(MAO-B) was determined at a concentration of 300-1500 uM

Structure (SMILES)	kinact [1] [s⁻¹]	Ki [2] [µM]	Km [3] [µM]	Vmax [4]	also measured
C=CCN1CC=C(c2ccccc2)CC1	0.000483	268	–	–	–
C#CC1=CCN(C)CC1	–	154	861	684	kinact [5]: 0.000833 s⁻¹
C1=C(c2ccccc2)CCN(C2CCC2)C1	–	–	–	–	kinact [6]: Not Active; Ki [7]: Not Active
CN1CC=C(C#Cc2ccccc2)CC1	–	820	–	–	kinact [5]: 0.00533 s⁻¹
C#CCN1CC=C(c2ccccc2)CC1	–	–	–	–	kinact [8]: 0.004 s⁻¹; Ki [9]: 172 µM
CN1CC=C(c2ccccc2)CC1	–	–	390	204	–
CCCN1CC=C(c2ccccc2)CC1	–	–	2000	7	kinact [10]: 0.001 s⁻¹; Ki [11]: 5000 µM
C1=C(c2ccccc2)CCN(C2CCCC2)C1	0.00075	173	–	–	–
C=CC1=CCN(C)CC1	0.00133	330	80	190	–
